High-throughput results: PubChem, several laboratories
In the library only some 7.1% were active in any assay of this set; here they are far more common.
Lung fibro prol: blocks proliferation of human lung fibroblasts; AID 719; LL 47 human lung fibroblast viability, ATP luminescence; hits give low values; 85,000 tested, 1.1% active; viability, % at 10 µM;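 active = viability at or below 50% in the single dose screen; inactive = viability above 50%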;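 also: compound exposure lasted 72 h before the ATP readout; 100% = median luminescence of untreated cell-only wells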
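Material: human LL 47 lung fibroblast cells; quantity: 1,150 cells/well; medium: IMEM plus 15% FBS; doses: 0.1% DMSO in all compound wells; timing: overnight attachment after seeding, then 72 h compound exposure at 37 °C; detection: CellTiter-Glo luminescence; measure: % viability of median cell-only signal; controls: cell-only wells, no compound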
PTEN del growth: growth suppressors of cells with PTEN tumor suppressor deletion | HCT116 PTEN-null viability, CellTiter-Glo, 60 h; hits give low values | viability, % at 10 µM | 140,000 tested, 1.2% active | AID 827;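 active = viability at or below a set limit, 4 SD under the median of all tested compounds, cut at about 3.7% in these data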;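 also: PTEN knockout HCT116 line with beta catenin targeted HCT116 as companion control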
Cav32 inh: human Cav3.2 channel inhibition, primary screen; 100,000 tested, 4% active; B-score at 10 µM; Cav3.2-expressing cells, Fluo-4 calcium fluorescence FDSS; hits give low values; O95180;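 active = single-dose well whose peak fluorescence ratio is a statistical outlier from its plate by either plate-standardised score or position-corrected B-score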
H69AR growth 86K: blocks growth of human H69AR lung tumor cells; viability, % at 10 µM; 85,000 tested, 6% active; H69AR lung tumor viability, ATP luminescence, 72 h; hits give low values;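 active = viability at or below 40%; inactive = viability above 40%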;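 also: multidrug resistant small cell line overexpressing MRP-1 efflux transporter; 100% = mean luminescence of untreated control wells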
HCT116 bCat-KO: beta-catenin-lacking colon tumor cell growth suppression; 140,000 tested, 1.5% active; AID 818; viability, % at 10 µM; HCT116 beta-catenin knockout viability, CellTiter-Glo, 60 h; hits give low values;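 active = viability at or under a set limit, the compound median less 4 SD, cut at about 6% in these data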;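 also: 0% = Hyamine 1622 control at 20 µM and 100% = untreated cell control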
HUVEC inhibit: human endothelial cell proliferation inhibition | HUVEC proliferation, CellTiter-Glo luminescence, 72 h; hits give low values | viability, % at 10 µM (by protocol) | 86,000 tested, 1.1% active | AID 648;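 active = viability at or below 30%; inactive = viability above 30%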;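 also: 100% = median luminescence of DMSO-only cell control wells on each plate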
Starred values were filed as active, the others as inactive.

Oc1ccc(Cl)cc1/C=N/c1nccs1 was read as Lung fibro prol 97.0, PTEN del growth 86.5, Cav32 inh -3.4*, H69AR growth 86K 82.2, HCT116 bCat-KO 85.5 and HUVEC inhibit 79.1.
CCOc1ccc(-c2nc(N)ncc2-c2ccccc2)c(O)c1 was read as Lung fibro prol 92.6, PTEN del growth 81.8, Cav32 inh -0.236, H69AR growth 86K 28.0*, HCT116 bCat-KO 87.4 and HUVEC inhibit 114.2.
Screening Cc1ccc2c(C)c(C(=O)N(Cc3cccs3)C3CCS(=O)(=O)C3)oc2c1 (centres undefined) returned Lung fibro prol 90.0, PTEN del growth 78.1, Cav32 inh -1.89, H69AR growth 86K 80.5, HCT116 bCat-KO 82.0 and HUVEC inhibit 74.2.
Oc1ccc(Nc2nc3ccccc3nc2Nc2ccc(O)cc2)cc1 was read as Lung fibro prol 4.0*, PTEN del growth 1.6*, Cav32 inh 0.725, H69AR growth 86K 2.3*, HCT116 bCat-KO 1.8* and HUVEC inhibit 32.3.
`O=C(Nc1ccccc1C(=O)OCC(=O)c1c[nH]c2ccccc12)c1ccco1` gave PTEN del growth 61.6 and HCT116 bCat-KO 72.5.
For Cc1ccc2c(c1)c1c(n2CC(O)Cn2c(C)nc3ccccc32)CCCC1 (centres undefined) the results were Lung fibro prol 90.0, PTEN del growth 69.7, Cav32 inh -1.69, H69AR growth 86K 1.5*, HCT116 bCat-KO 53.9 and HUVEC inhibit 10.8*.
CC(C)C[C@H](NC(=O)Nc1ccccc1F)C(=O)O was read as Lung fibro prol 104.4, PTEN del growth 103.6, Cav32 inh 1.46, H69AR growth 86K 96.2, HCT116 bCat-KO 105.4 and HUVEC inhibit 97.7.
For COCCn1c(SCC(=O)Nc2ccc(S(N)(=O)=O)cc2)nc2ccccc21 the results were PTEN del growth 96.7, Cav32 inh 0.821 and HCT116 bCat-KO 95.0.
`O=C(Nc1ccc(Oc2ccccc2)cc1)C1CCN(c2c3c(nc4ncnn24)CCC3)CC1` gave Lung fibro prol 103.3, PTEN del growth 30.4, Cav32 inh 0.732, H69AR growth 86K 61.5, HCT116 bCat-KO 21.5 and HUVEC inhibit 66.0.
For O=C(CN1CCN(c2ccc(F)cc2)CC1)Nc1nnc(-c2ccccc2)s1 the results were Lung fibro prol 98.0, PTEN del growth 87.0, Cav32 inh 0.158, H69AR growth 86K 100.3, HCT116 bCat-KO 100.1 and HUVEC inhibit 105.6.
`CCOc1cc(CNc2ccc(Br)cc2)cc(Br)c1OCC(=O)NC(C)(C)C` gave PTEN del growth 55.4, Cav32 inh -0.795 and HCT116 bCat-KO 54.0.
For CCOc1cc(/C=C\[N+](=O)[O-])ccc1OCC(=O)Nc1ccccc1C the results were PTEN del growth 1.9*, Cav32 inh 1.19 and HCT116 bCat-KO 2.1*.
`COc1ccc(C(c2nnnn2C2CCCC2)N2CCc3ccccc3C2)cc1OC` (centres undefined) gave Lung fibro prol 91.2, PTEN del growth 66.7, Cav32 inh -3.97*, H69AR growth 86K 81.0, HCT116 bCat-KO 67.3 and HUVEC inhibit 94.6.
For CC(=O)C1=C(C)OC(N)=C(C#N)C1c1cc2cccc(C)c2nc1Cl (centres undefined) the results were PTEN del growth 93.6, Cav32 inh -0.529 and HCT116 bCat-KO 102.4.
`Cc1ccccc1-n1nc2c(c1NC(=O)c1ccc(Br)o1)CSC2` gave Lung fibro prol 99.8, PTEN del growth 96.1, Cav32 inh -4.73*, H69AR growth 86K 98.1, HCT116 bCat-KO 96.9 and HUVEC inhibit 101.6.
`c1ccc(CNc2ncnc3c2cnn3Cc2ccccc2)cc1` gave Lung fibro prol 54.4, PTEN del growth 37.4, Cav32 inh -3.07, H69AR growth 86K 26.2*, HCT116 bCat-KO 42.0 and HUVEC inhibit 55.6.
`Cc1ccc(Cn2ncc3c(N4CCN(Cc5ccc(Cl)cc5)CC4)ncnc32)cc1` gave Lung fibro prol 92.5, PTEN del growth 25.3, H69AR growth 86K 76.1, HCT116 bCat-KO 26.0 and HUVEC inhibit 87.1.
`Cc1cc(SCC(=O)N/N=C/c2ccc(O)cc2O)c(C)cc1Br` gave Lung fibro prol 36.6*, PTEN del growth 8.6, Cav32 inh 0.024, H69AR growth 86K 26.2*, HCT116 bCat-KO 8.7 and HUVEC inhibit 35.1.
CCC1CCCCN1c1nc(-c2ccncc2)nc2ccccc12 (centres undefined) was read as Lung fibro prol 89.3, PTEN del growth 60.6, Cav32 inh -2.08, H69AR growth 86K 16.7*, HCT116 bCat-KO 52.5 and HUVEC inhibit 43.4.
`Cn1cc(Cl)c(C(=O)NC(=S)Nc2sc3c(c2C#N)CCCCC3)n1` gave PTEN del growth 76.7 and HCT116 bCat-KO 86.0.
Screening Cc1cccc(C(=O)Nc2sc(C)c(-c3ccccc3)c2C#N)c1 returned PTEN del growth 68.9, Cav32 inh -2.04 and HCT116 bCat-KO 70.2.
O=C(/C=C/NNC(=O)c1cccc(Br)c1)c1cccc(Br)c1 was read as Lung fibro prol 75.6, PTEN del growth 58.8, Cav32 inh -2.46, H69AR growth 86K 78.2, HCT116 bCat-KO 62.8 and HUVEC inhibit 53.2.
Screening CN(C)c1ccc(/C=C2\SC(=S)N(Nc3ncc(C(F)(F)F)cc3Cl)C2=O)cc1 returned Lung fibro prol 101.7, PTEN del growth 79.8, Cav32 inh -5.06*, H69AR growth 86K 87.7, HCT116 bCat-KO 82.2 and HUVEC inhibit 94.5.
Screening Cc1cc(OCc2ccc(C(=O)NN=C3CCCC3)cc2)ccc1Cl returned PTEN del growth 81.9 and HCT116 bCat-KO 81.3.
Cc1ccc(C23CC4CC(CC(C(=O)N5CCOCC5)(C4)C2)C3)cc1 was read as Lung fibro prol 103.8, PTEN del growth 79.9, Cav32 inh 0.288, H69AR growth 86K 97.5, HCT116 bCat-KO 80.1 and HUVEC inhibit 109.8.
O=C(Nc1ncc(S(=O)(=O)c2ccc([N+](=O)[O-])cc2)s1)c1ccc2ccccc2c1 was read as PTEN del growth 82.3 and HCT116 bCat-KO 82.0.
Screening O=c1c(Cl)nc2cc(Cl)ccc2n1CCNc1ncc(C(F)(F)F)cc1Cl returned PTEN del growth 1.2*, Cav32 inh 2.31 and HCT116 bCat-KO 1.4*.
For O=C(/C=C/c1ccc2c(c1)OCO2)NCCSCc1cccc(Cl)c1 the results were PTEN del growth 86.5 and HCT116 bCat-KO 79.4.
`CCCCn1c(=O)[nH]c(=O)c2c1nc(-c1ccncc1)n2CCOC` gave PTEN del growth 87.2, Cav32 inh 1.15 and HCT116 bCat-KO 85.2.
Screening Cc1ccc(OCC(O)Cn2c(=N)n(CCN3CCCCC3)c3ccccc32)cc1 (centres undefined) returned PTEN del growth 2.9*, Cav32 inh -1.49 and HCT116 bCat-KO 2.3*.
For CCN1CCCC1CNC(=O)c1cc2c(-c3ccc(Cl)cc3)nn(C)c2s1 (centres undefined) the results were Lung fibro prol 10.8*, PTEN del growth 5.9, Cav32 inh 0.673, H69AR growth 86K 2.1*, HCT116 bCat-KO 3.2* and HUVEC inhibit 1.7*.
`C=CCc1ccc(OCCOCCOc2ccc(C)cc2[N+](=O)[O-])c(OC)c1` gave PTEN del growth 80.4, Cav32 inh -5.45* and HCT116 bCat-KO 82.3.
